Experimental data reported in ChEMBL document CHEMBL1146728, “Statin-derived 1,3-oxazinan-2-ones as submicromolar inhibitors of LFA-1/ICAM-1 interaction: stabilization of the metabolically labile vanillyl side chain” (Bioorg Med Chem Lett, 2004).

Legend:
[1] = Intrinsic clearance in human liver microsomes was determined; type: ADME, Microsome; settings: read-out: Clearance
Procedure, shortened: (§1)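 Pooled liver microsomes at 0.15 mg/mL protein, compound at 1 µM, in 100 mM phosphate buffer pH 7.4 with 5 mM MgCl2, 1 mM EDTA, 0.35 mg/mL albumin and alamethicin, at 37°C. Started with final 4 mM UDPGA plus 1 mM NADPH and stopped at 5 and 20 min with ACN containing 0.02% FA. Single incubations, clearance in µL/min/mg.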

[2] = Intrinsic clearance in rat liver microsomes was determined; type: ADME, Microsome; settings: read-out: Clearance; procedure, shortened: as §1
[3] = biological target: T1, Intercellular adhesion molecule (ICAM-1), Integrin alpha-L/beta-2 (Homo sapiens, UniProt P05107+P20701); experiment: Inhibition of HUT78 cell adhesion to immobilized ICAM-1 protein; type: functional, cell-based
T1 sequence (P20701 whole entry): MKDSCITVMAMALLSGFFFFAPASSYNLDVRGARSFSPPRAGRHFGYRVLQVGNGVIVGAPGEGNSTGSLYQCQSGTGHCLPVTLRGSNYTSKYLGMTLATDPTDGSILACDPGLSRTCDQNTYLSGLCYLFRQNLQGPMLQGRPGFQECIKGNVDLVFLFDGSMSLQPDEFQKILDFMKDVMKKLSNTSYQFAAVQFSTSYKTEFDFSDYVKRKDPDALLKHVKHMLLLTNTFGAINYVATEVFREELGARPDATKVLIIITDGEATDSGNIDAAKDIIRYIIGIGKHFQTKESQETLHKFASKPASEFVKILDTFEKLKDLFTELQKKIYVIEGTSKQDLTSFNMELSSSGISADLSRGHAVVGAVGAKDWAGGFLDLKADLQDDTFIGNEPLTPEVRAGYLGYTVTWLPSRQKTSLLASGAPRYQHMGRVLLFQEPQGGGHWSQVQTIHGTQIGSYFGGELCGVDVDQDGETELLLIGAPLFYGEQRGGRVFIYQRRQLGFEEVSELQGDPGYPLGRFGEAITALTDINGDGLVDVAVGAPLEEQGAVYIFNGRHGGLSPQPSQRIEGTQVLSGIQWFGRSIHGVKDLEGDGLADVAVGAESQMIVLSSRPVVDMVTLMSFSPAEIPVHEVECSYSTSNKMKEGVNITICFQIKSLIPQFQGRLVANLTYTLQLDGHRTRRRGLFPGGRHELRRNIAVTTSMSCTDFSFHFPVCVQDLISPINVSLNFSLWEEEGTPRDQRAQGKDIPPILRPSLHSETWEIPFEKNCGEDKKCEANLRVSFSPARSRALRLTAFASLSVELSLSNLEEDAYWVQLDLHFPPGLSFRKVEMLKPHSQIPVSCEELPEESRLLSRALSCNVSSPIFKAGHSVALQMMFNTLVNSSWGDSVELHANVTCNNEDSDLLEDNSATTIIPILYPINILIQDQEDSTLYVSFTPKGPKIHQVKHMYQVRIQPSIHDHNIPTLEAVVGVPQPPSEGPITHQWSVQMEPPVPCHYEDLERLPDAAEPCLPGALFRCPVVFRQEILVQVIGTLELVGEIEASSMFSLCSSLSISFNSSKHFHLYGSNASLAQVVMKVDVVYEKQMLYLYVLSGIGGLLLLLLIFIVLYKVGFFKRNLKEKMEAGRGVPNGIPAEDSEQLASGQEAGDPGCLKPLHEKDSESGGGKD
T1 sequence (P05362 whole entry, further chain): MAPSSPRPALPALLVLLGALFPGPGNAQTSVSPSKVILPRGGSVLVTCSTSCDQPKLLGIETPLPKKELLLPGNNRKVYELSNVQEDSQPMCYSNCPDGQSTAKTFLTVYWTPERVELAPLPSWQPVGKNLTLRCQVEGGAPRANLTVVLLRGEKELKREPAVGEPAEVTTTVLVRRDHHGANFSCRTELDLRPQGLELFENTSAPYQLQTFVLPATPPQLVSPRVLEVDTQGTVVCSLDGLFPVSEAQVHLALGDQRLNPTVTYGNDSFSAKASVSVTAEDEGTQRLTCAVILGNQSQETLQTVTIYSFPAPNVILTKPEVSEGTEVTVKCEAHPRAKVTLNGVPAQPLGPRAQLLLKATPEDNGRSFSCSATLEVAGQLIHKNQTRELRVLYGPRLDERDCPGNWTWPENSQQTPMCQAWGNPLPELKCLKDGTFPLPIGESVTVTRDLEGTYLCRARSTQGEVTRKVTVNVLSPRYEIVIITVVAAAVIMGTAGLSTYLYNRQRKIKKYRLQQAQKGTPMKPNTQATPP
T1 sequence (P05107 whole entry): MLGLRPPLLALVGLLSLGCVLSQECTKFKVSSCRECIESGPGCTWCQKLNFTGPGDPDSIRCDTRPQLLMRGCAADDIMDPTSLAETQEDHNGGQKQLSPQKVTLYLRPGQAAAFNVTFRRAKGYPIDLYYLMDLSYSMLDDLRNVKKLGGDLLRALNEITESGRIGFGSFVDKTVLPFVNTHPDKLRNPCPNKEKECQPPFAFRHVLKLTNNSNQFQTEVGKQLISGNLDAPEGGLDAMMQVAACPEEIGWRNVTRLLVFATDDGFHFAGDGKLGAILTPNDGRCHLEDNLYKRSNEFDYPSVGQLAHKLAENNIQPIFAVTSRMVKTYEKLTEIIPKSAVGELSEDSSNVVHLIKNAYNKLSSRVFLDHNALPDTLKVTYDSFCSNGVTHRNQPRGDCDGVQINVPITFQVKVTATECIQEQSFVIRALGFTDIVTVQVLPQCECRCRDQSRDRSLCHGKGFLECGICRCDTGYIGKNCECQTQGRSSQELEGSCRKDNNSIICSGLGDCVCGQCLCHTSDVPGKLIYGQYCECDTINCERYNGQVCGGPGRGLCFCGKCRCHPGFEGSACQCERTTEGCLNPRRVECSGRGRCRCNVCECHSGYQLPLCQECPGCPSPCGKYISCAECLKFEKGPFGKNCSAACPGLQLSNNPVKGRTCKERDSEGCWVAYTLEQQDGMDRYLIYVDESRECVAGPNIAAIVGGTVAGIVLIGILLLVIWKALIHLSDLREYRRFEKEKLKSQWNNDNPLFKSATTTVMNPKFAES

[4] = biological target: T1, Intercellular adhesion molecule (ICAM-1), Integrin alpha-L/beta-2; experiment: In vitro inhibition of recombinant ICAM-1 binding to purified immobilized LFA-1 using cell-free assay; type: functional
[5] = test system: Mus musculus; experiment: Anti-inflammatory activity against murine model of allergic contact dermatitis (mACD) after single oral administration (1 mg/kg) (in vivo); type: functional
Procedure, shortened: (§2)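 Oxazolone-sensitized mice, eight per group, challenged with 10 µL of 2.0% oxazolone on the inner surface of the right ear; unchallenged left ear served as control. Single oral dose of compound given 2 h after challenge. Ear weight difference at 24 h used as swelling measure. Result is % inhibition versus vehicle controls, mean ± SEM, ANOVA/Dunnett or H/U-test.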

[6] = test system: Mus musculus; experiment: Anti-inflammatory activity against murine model of allergic contact dermatitis (mACD) after single oral administration (0.1 mg/kg) (in vivo); type: functional; procedure, shortened: as §2

Structure (SMILES) | microsomal CLint [1] | microsomal CLint [2] | IC50 [3] | IC50 [4] | Inhibition [5] | Inhibition [6]
CC[C@H](C)C(=O)O[C@H]1C[C@@H](C)C=C2C=C[C@H](C)[C@H](CC[C@@H]3C[C@H](CC(=O)NC)N(Cc4ccc(C(=O)O)cc4)C(=O)O3)[C@H]21 | 205 µL/min/mg | 214 µL/min/mg | > 30 µM | 0.87 µM | 21% | 
CC[C@H](C)C(=O)O[C@H]1C[C@@H](C)C=C2C=C[C@H](C)[C@H](CC[C@@H]3C[C@H](CC(=O)NC)N(Cc4ccc(C(C)(C)O)cc4)C(=O)O3)[C@H]21 | > 500 µL/min/mg | > 500 µL/min/mg |  | 1.5 µM | 26% | 9%
CC[C@H](C)C(=O)O[C@H]1C[C@@H](C)C=C2C=C[C@H](C)[C@H](CC[C@@H]3C[C@H](CC(=O)OC)N(Cc4ccc(O)c(OC)c4)C(=O)O3)[C@H]21 |  |  | 0.12 µM | 0.05 µM | 46% | 16%
CC[C@H](C)C(=O)O[C@H]1C[C@@H](C)C=C2C=C[C@H](C)[C@H](CC[C@@H]3C[C@H](CC(=O)NC)N(Cc4ccc(O)c(OC)c4)C(=O)O3)[C@H]21 | > 500 µL/min/mg | > 500 µL/min/mg | 0.25 µM | 0.05 µM | 47% | 39%
CC[C@H](C)C(=O)O[C@H]1C[C@@H](C)C=C2C=C[C@H](C)[C@H](CC[C@@H]3C[C@H](CC(=O)NC)N(Cc4ccc5c(c4)OCO5)C(=O)O3)[C@H]21 | 383 µL/min/mg | 100 µL/min/mg | 6.42 µM | 0.17 µM | 29% | 28%
CC[C@H](C)C(=O)O[C@H]1C[C@@H](C)C=C2C=C[C@H](C)[C@H](CC[C@@H]3C[C@H](CC(=O)NC)N(Cc4cccc(OC)c4)C(=O)O3)[C@H]21 | 55 µL/min/mg | 123 µL/min/mg | 6.5 µM | 0.27 µM | 21% | 

Second part, led by results:

microsomal CLint [1] | microsomal CLint [2] | IC50 [3] | IC50 [4] | Structure (SMILES) | Inhibition [5] | Inhibition [6]
 |  | 20.5 µM | 0.64 µM | CC[C@H](C)C(=O)O[C@H]1C[C@@H](C)C=C2C=C[C@H](C)[C@H](CC[C@@H]3C[C@H](CC(=O)OC)N(CCc4ccc(O)c(OC)c4)C(=O)O3)[C@H]21 | 30% | 9%
> 500 µL/min/mg | > 500 µL/min/mg | 9.5 µM | 0.8 µM | CC[C@H](C)C(=O)O[C@H]1C[C@@H](C)C=C2C=C[C@H](C)[C@H](CC[C@@H]3C[C@H](CC(=O)NC)N(CCc4ccc(O)c(OC)c4)C(=O)O3)[C@H]21 | 43% | 29%
 |  | 4.5 µM | 0.68 µM | CC[C@H](C)C(=O)O[C@H]1C[C@@H](C)C=C2C=C[C@H](C)[C@H](CC[C@@H]3C[C@H](CC(=O)OC)N(Cc4cccc(OC)c4)C(=O)O3)[C@H]21 | 23% | 
> 500 µL/min/mg | 207 µL/min/mg | 5.59 µM | 1.15 µM | CC[C@H](C)C(=O)O[C@H]1C[C@@H](C)C=C2C=C[C@H](C)[C@H](CC[C@@H]3C[C@H](CC(=O)NC)N(Cc4ccc5c(c4)OC(F)(F)O5)C(=O)O3)[C@H]21 | 19% | 
 |  | > 30 µM | > 30 µM | CC[C@H](C)C(=O)O[C@H]1C[C@@H](C)C=C2C=C[C@H](C)[C@H](CC[C@@H]3C[C@H](CC(=O)OC)N(Cc4ccc5c(c4)OC(F)(F)O5)C(=O)O3)[C@H]21 | -3% | 
> 500 µL/min/mg | > 500 µL/min/mg | > 30 µM | 0.62 µM | CC[C@H](C)C(=O)O[C@H]1C[C@@H](C)C=C2C=C[C@H](C)[C@H](CC[C@@H]3C[C@H](CC(=O)NC)N(Cc4ccc(C(=O)NC)cc4)C(=O)O3)[C@H]21 | 26% | 32%
 |  | > 30 µM | 1.3 µM | CC[C@H](C)C(=O)O[C@H]1C[C@@H](C)C=C2C=C[C@H](C)[C@H](CC[C@@H]3C[C@H](CC(=O)OC)N(Cc4ccc(C(=O)NC)cc4)C(=O)O3)[C@H]21 | 8% | 
 |  | 7.69 µM | 3 µM | CC[C@H](C)C(=O)O[C@H]1C[C@@H](C)C=C2C=C[C@H](C)[C@H](CC[C@@H]3C[C@H](CC(=O)OC)N(Cc4ccc(C(C)(C)O)cc4)C(=O)O3)[C@H]21 | 33% | 12%
 |  | 2.59 µM | 1 µM | CC[C@H](C)C(=O)O[C@H]1C[C@@H](C)C=C2C=C[C@H](C)[C@H](CC[C@@H]3C[C@H](CC(=O)OC)N(Cc4ccc5c(c4)OCO5)C(=O)O3)[C@H]21 | 42% | 32%
